Here are results for 59 sequences from the array DNA melting data of Ke et al. (doi:10.1101/2024.01.08.574731).

The nature of data set [1]: melting temperature; fluorescence melt of hairpins on a sequencing array, two-state fit, raised by 9.35 °C to match UV melts. The conditions noted are these: sodium 0.088 M. In short, it runs like this:
(§1)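 On a sequenced MiSeq flow cell, library hairpins with annealed Cy3 and quencher oligos were imaged for Cy3 fluorescence in 2.5 °C steps up to 60 °C, in 50 mM Na-HEPES pH 8.0, 25 mM NaCl. Normalisation used pre-quench Cy3 and control constructs. Bootstrapped two-state fits gave melting temperature and folding enthalpy, combined by inverse variance across four replicates and with fitted temperatures raised by 9.35 °C to match UV melts.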

The nature of data set [2]: folding enthalpy; higher = less favourable; fluorescence melt of hairpins on a sequencing array, two-state fit. The conditions noted are these: sodium 0.088 M. In short, it runs like this: as §1

For the sequence GTTTATCGAAAGATTAAC (((.(((....))).))), the Tm in data set [1] worked out at 33.5 °C. In data set [2], the folding enthalpy was -28.9 kcal/mol.

GTTTATGAAAATAAAC ((((((....)))))): in data set [1], the Tm was found to be 42.4 °C. Further, the folding enthalpy in data set [2] is -33 kcal/mol.

For the sequence GTTTATGGAAACATAAAC (((((((....))))))), in data set [1], the Tm came out at 50 °C. The folding enthalpy in data set [2] is -38.1 kcal/mol.

Turning to GTTTCACGAAAGTGGAAC (((.(((....))).))), the Tm in data set [1] worked out at 52.2 °C. The folding enthalpy in data set [2] is -30.5 kcal/mol.

Regarding GTTTCAGGAAACTAAAAC ((((.((....)).)))), in data set [1], the Tm was found to be 29.2 °C. Also, the folding enthalpy in data set [2] was -8.21 kcal/mol.

As to GTTTCAGGAAACTGGAAC (((.(((....))).))), the Tm in data set [1] was 43.3 °C. In addition, in data set [2], the folding enthalpy was -26.4 kcal/mol.

Consider GTTTCCCGAAAGGGAAC (((.(((....)))))), for which, in data set [1], the Tm came out at 50.6 °C. For the same sequence, the folding enthalpy in data set [2] was -14.1 kcal/mol.

For GTTTCCCGAAAGGGCAAC (((.(((....))).))), the Tm in data set [1] amounted to 42 °C. Besides, in data set [2], the folding enthalpy was -21.7 kcal/mol.

As for GTTTCCCGAAAGGGTAAC (((.(((....))).))), the Tm in data set [1] came to 47.9 °C. Also, the folding enthalpy in data set [2] is -22.5 kcal/mol.

With GTTTCCGAAAGGAACAAC ((((((....)))..))), in data set [1], the Tm came out at 31.2 °C. Also, the folding enthalpy in data set [2] is -13.7 kcal/mol.

In the case of GTTTCCGGAAACGAAAAC ((((.((....)).)))), the Tm in data set [1] turned out to be 38.8 °C. Also, in data set [2], the folding enthalpy was -16.8 kcal/mol.

Take GTTTCGCGAAAGCGCAAC (((.(((....))).))): the Tm in data set [1] turned out to be 44.7 °C. Moreover, in data set [2], the folding enthalpy is -22.8 kcal/mol.

Consider GTTTCGGGAAACCGAAGC (.(((((....))))).), for which the Tm in data set [1] stood at 47.3 °C. Besides, the folding enthalpy in data set [2] is -23.4 kcal/mol.

For the sequence GTTTCTCCGAAAGGAAAC (((..(((....)))))), the Tm in data set [1] came to 33 °C. For the same sequence, in data set [2], the folding enthalpy was -14.8 kcal/mol.

Regarding GTTTCTCGAAAGAGTAAC (((.(((....))).))), the Tm in data set [1] stood at 38 °C. In data set [2], the folding enthalpy was -26.7 kcal/mol.

For GTTTGACGAAAGTCAAC (((.(((....)))))), the Tm in data set [1] stood at 46 °C. Besides, the folding enthalpy in data set [2] is -14 kcal/mol.

Take GTTTGAGGAAACTTAAAC ((((.((....)).)))): the Tm in data set [1] is 36.9 °C. Moreover, the folding enthalpy in data set [2] is -18.4 kcal/mol.

Turning to GTTTGCCGAAAGGCTAAC (((.(((....))).))), in data set [1], the Tm stood at 51.7 °C. Further, in data set [2], the folding enthalpy is -20.1 kcal/mol.

For the sequence GTTTGCGAAAGCAAAAAC ((((((....)))..))), the Tm in data set [1] came to 40.3 °C. Further, the folding enthalpy in data set [2] is -10.9 kcal/mol.

For the sequence GTTTGCGAAAGCACAAC ((((((....))).))), the Tm in data set [1] was 41.1 °C. Besides, in data set [2], the folding enthalpy was -17.1 kcal/mol.

Turning to GTTTGCGAAAGCACGAAC ((((((....)))..))), the Tm in data set [1] amounted to 27.1 °C. For the same sequence, in data set [2], the folding enthalpy was -9.85 kcal/mol.

GTTTGCGAAAGCAGAAAC ((((((....)))..))): the Tm in data set [1] stood at 34.2 °C. In addition, the folding enthalpy in data set [2] was -11.2 kcal/mol.

GTTTGCGAAAGCAGGAAC ((((((....)))..))): the Tm in data set [1] is 30.7 °C. In addition, the folding enthalpy in data set [2] is -10.3 kcal/mol.

Consider GTTTGCGCGAAAGCGAAC (((..(((....)))))), for which, in data set [1], the Tm was 36.5 °C. Besides, the folding enthalpy in data set [2] is -12 kcal/mol.

For GTTTGCGGAAACACAAAC (((((.(....).))))), the Tm in data set [1] was determined as 42.1 °C. Moreover, the folding enthalpy in data set [2] is -34.2 kcal/mol.

On to GTTTGCGGAAACGCAAGC (.(((((....))))).), for which the Tm in data set [1] was determined as 54.6 °C. Besides, the folding enthalpy in data set [2] was -23.4 kcal/mol.

As to GTTTGCGGAAACGCAGAC ((.((((....)))).)), the Tm in data set [1] worked out at 51.8 °C. Besides, the folding enthalpy in data set [2] is -24.6 kcal/mol.

For the sequence GTTTGGGGAAACCTAAAC ((((.((....)).)))), in data set [1], the Tm worked out at 40 °C. Besides, the folding enthalpy in data set [2] was -35.5 kcal/mol.

With GTTTGGGGAAACTCAGAC ((.((.(....).)).)), in data set [1], the Tm amounted to 27 °C. In data set [2], the folding enthalpy was -9.8 kcal/mol.

Regarding GTTTTCGAAAGAAAAAAC ((((((....)))..))), in data set [1], the Tm amounted to 29.8 °C. Also, the folding enthalpy in data set [2] was -11.1 kcal/mol.

With GTTTTCGAAAGAAAAAC ((((((....))).))), the Tm in data set [1] was found to be 39.2 °C. Moreover, in data set [2], the folding enthalpy is -15.8 kcal/mol.

On to GTTTTGAAAAAAAC (((((....))))), for which, in data set [1], the Tm was 37.6 °C. The folding enthalpy in data set [2] was -12 kcal/mol.

With GTTTTGGGAAACTAAAGC (.(((.(....).))).), the Tm in data set [1] stood at 27.3 °C. In addition, in data set [2], the folding enthalpy was -16.3 kcal/mol.

Regarding GTTTTTCGAAAGAAAAC (((.(((....)))))), in data set [1], the Tm was 35.8 °C. Moreover, the folding enthalpy in data set [2] is -21.4 kcal/mol.

On to GTTTTTGGAAACAAAAAC (((((((....))))))), for which the Tm in data set [1] came to 51.5 °C. Besides, in data set [2], the folding enthalpy is -41.9 kcal/mol.

As for GTTTTTGGAAACAAAGAC ((.((((....)))).)), the Tm in data set [1] was found to be 34 °C. In data set [2], the folding enthalpy was -24.5 kcal/mol.

Turning to TAACGGAAACGTTA (((((....))))), the Tm in data set [1] came out at 41.3 °C. The folding enthalpy in data set [2] is -18.4 kcal/mol.

As for TACAGGAAACTGTA (((((....))))), the Tm in data set [1] turned out to be 37.7 °C. For the same sequence, the folding enthalpy in data set [2] was -14.5 kcal/mol.

With TACCAGAAATGGTA (((((....))))), in data set [1], the Tm is 37.5 °C. The folding enthalpy in data set [2] is -13.3 kcal/mol.

As for TACCGGAAACGGTA (((((....))))), the Tm in data set [1] was found to be 50.2 °C. Besides, the folding enthalpy in data set [2] was -16 kcal/mol.

In the case of TACGTGAAAACGTA (((((....))))), in data set [1], the Tm worked out at 43.5 °C. The folding enthalpy in data set [2] is -16.8 kcal/mol.

Take TAGTGGAAACACTA (((((....))))): the Tm in data set [1] is 40.9 °C. Besides, the folding enthalpy in data set [2] is -14.9 kcal/mol.

With TATCCGAAAGGATA (((((....))))), the Tm in data set [1] was 56.5 °C. Also, the folding enthalpy in data set [2] was -16.6 kcal/mol.

As for TCTACGAAAGTAGA (((((....))))), the Tm in data set [1] stood at 47.8 °C. In addition, the folding enthalpy in data set [2] is -16.4 kcal/mol.

As to TCTGTGAAAACAGA (((((....))))), in data set [1], the Tm worked out at 42.4 °C. In addition, in data set [2], the folding enthalpy is -17.6 kcal/mol.

As for TGAACGAAAGTTCA (((((....))))), in data set [1], the Tm was determined as 53.3 °C. Further, the folding enthalpy in data set [2] is -20.6 kcal/mol.

As to TGAAGGAAACTTCA (((((....))))), the Tm in data set [1] was determined as 31.8 °C. Further, the folding enthalpy in data set [2] was -13.9 kcal/mol.

Turning to TGAATGAAAATTCA (((((....))))), in data set [1], the Tm was 30.4 °C. The folding enthalpy in data set [2] was -9.75 kcal/mol.

As for TGACGGAAACGTCA (((((....))))), the Tm in data set [1] is 52.5 °C. Besides, the folding enthalpy in data set [2] was -23.7 kcal/mol.

For the sequence TGAGAGAAATCTCA (((((....))))), the Tm in data set [1] is 28.2 °C. Moreover, the folding enthalpy in data set [2] was -9.57 kcal/mol.

Consider TGAGGGAAACCTCA (((((....))))), for which the Tm in data set [1] stood at 42.2 °C. Besides, in data set [2], the folding enthalpy is -20.9 kcal/mol.

In the case of TGATGGAAACATCA (((((....))))), the Tm in data set [1] turned out to be 41.3 °C. Moreover, the folding enthalpy in data set [2] was -22 kcal/mol.

Regarding TGCCTGAAAAGGCA (((((....))))), in data set [1], the Tm came to 59.1 °C. In data set [2], the folding enthalpy is -17.5 kcal/mol.

On to TGGTCGAAAGACCA (((((....))))), for which, in data set [1], the Tm came out at 66.8 °C. Also, the folding enthalpy in data set [2] was -19.1 kcal/mol.

Regarding TGGTGGAAACACCA (((((....))))), in data set [1], the Tm was 52.4 °C. Further, in data set [2], the folding enthalpy is -22.2 kcal/mol.

In the case of TGTCGGAAACGACA (((((....))))), in data set [1], the Tm worked out at 60 °C. Moreover, the folding enthalpy in data set [2] was -16.3 kcal/mol.

On to TTCAGGAAACTGAA (((((....))))), for which, in data set [1], the Tm turned out to be 35.7 °C. Besides, in data set [2], the folding enthalpy was -13.5 kcal/mol.

Take TTGACGAAAGTCAA (((((....))))): the Tm in data set [1] was 54.1 °C. Further, the folding enthalpy in data set [2] is -21.4 kcal/mol.

Regarding TTTGTGAAAACAAA (((((....))))), the Tm in data set [1] stood at 35.6 °C. Moreover, the folding enthalpy in data set [2] is -12.6 kcal/mol.
